From PMC8451882 (British Journal of Clinical Pharmacology, 2021)
Values joined by “and” are separate entries in the source; they are usually repeats but may differ in a detail not shown here. Equal values may be shown once.

Assays:
[1] = Population compartmental PK model; assay type: in vivo, human
In short: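 Pooled first-dose plasma concentrations (816 samples) from 39 healthy volunteers, SAD (fasted 1–600 mg; fed 100 mg) and MAD (fed 50–200 mg). Analysed in NONMEM 7.3 with ADVAN9 and first-order conditional estimation. 1- and 2-compartment models tested, with first-order absorption with or without lag time or transit compartments. IIV log-normal. Visual predictive checks used 500 simulations. Reported as estimate (% RSE).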

[2] = Safety and tolerability, MAD study; assay type: in vivo, human; settings: healthy volunteers, doses up to 200 mg BID for 7 days
In short: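 Single-centre, randomised, double-blind, placebo-controlled MAD study: 22 healthy men and women dosed with food, single dose on day 1, then BID (50, 100, 200 mg) or OD (100 mg) on days 3–9. Active and placebo assigned 6:3. Safety and tolerability assessed before and after dosing and at various time points.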

human P‐gp = human P‐gp (Homo sapiens, UniProt P08183); experiment: In vitro P-gp transport studies; assay type: in vitro ADME; settings: up to RO5459072 concentrations of 100 μM; data held on files at Roche
Single ascending dose = assay type: in vivo, human
In short: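 SAD study in healthy volunteers: micronised drug in hard-gelatine capsules without excipients, given orally after an overnight fast of at least 8 h (1, 3, 30, 100, 300, 600 mg), or 100 mg after a high-fat high-calorie breakfast. Plasma (K3EDTA) sampled 0.5–48 h after dosing and assayed by LC-MS/MS (1.00–1000 ng/mL). Parameters derived by noncompartmental analysis.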

[3] = Excretion after intravenous dose in rats; assay type: in vivo; settings: data held on files at Roche
Solubility = assay type: physicochemical
metabolic enzyme = experiment: In vitro enzymology studies, time-dependent metabolic enzyme inhibition; assay type: in vitro ADME; settings: RO5459072 and its metabolites; data held on files at Roche
[4] = BCS/BDDCS classification and permeability; assay type: physicochemical
Multiple ascending dose = assay type: in vivo, human
In short: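 MAD study in healthy men and women: oral doses of 50, 100 or 200 mg or placebo (6:3), given with food; first dose on day 1. Plasma (K3EDTA) sampled 0.5–48 h after the first dose. Test compound measured by liquid–liquid extraction and LC-MS/MS, calibration range 1.00–1000 ng/mL. Linearity judged from dose-normalised concentration–time profiles.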

cathepsin‐S = experiment: Inhibition of cathepsin-S enzyme activity throughout the dosing interval; assay type: in vivo, human; settings: 50 mg dose
[5] = Safety and tolerability, SAD study; assay type: in vivo, human; settings: healthy volunteers, single oral dose up to 600 mg
In short: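 First-in-human, single-centre, randomised, double-blind, placebo-controlled interleaved-cohort study: 17 healthy men and women in 2 cohorts with 4 periods each. Single oral doses from 1 to 600 mg given fasted, at least 14 days apart. Safety and tolerability assessed before and after dosing and at various time points.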

[6] = interindividual variability, CV% (% RSE) [shrinkage]

Chain of human P‐gp (P08183 whole entry): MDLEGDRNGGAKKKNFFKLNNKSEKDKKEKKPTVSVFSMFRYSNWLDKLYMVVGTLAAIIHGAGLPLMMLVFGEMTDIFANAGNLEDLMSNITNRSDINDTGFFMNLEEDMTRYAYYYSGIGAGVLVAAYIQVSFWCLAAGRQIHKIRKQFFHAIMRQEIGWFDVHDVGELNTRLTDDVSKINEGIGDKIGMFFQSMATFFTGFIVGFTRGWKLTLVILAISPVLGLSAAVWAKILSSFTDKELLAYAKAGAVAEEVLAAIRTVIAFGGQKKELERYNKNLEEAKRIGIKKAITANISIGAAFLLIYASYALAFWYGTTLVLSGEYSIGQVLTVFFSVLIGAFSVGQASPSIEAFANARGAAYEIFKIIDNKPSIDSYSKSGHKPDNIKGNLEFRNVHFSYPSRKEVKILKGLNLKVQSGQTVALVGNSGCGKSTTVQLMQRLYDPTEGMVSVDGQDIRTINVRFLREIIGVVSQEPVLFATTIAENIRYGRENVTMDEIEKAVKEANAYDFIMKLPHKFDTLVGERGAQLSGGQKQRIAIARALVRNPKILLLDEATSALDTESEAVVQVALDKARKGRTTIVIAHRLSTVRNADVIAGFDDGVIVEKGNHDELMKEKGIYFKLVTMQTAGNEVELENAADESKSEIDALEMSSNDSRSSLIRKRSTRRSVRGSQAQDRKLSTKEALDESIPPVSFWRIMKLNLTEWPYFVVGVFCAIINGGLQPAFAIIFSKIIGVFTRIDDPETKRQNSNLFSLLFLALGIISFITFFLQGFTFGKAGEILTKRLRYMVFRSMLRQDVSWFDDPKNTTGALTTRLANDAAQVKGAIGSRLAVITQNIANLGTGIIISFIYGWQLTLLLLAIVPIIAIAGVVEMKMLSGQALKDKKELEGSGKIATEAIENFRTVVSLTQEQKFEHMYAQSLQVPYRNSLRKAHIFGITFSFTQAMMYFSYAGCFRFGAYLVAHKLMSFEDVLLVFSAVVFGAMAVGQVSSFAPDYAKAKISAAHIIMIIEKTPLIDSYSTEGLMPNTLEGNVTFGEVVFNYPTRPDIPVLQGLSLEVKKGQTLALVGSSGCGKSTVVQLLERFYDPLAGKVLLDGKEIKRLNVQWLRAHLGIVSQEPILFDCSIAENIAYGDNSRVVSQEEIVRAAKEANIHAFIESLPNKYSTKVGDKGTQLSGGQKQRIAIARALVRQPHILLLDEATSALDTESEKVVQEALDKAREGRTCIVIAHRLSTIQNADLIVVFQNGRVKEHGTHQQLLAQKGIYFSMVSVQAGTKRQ

Cn1cc(-c2ccc(S(=O)(=O)[C@@H]3C[C@@H](C(=O)NC4(C#N)CC4)N(C(=O)C4(C(F)(F)F)CC4)C3)c(C(F)(F)F)c2)cn1 [RO5459072]
CL/F, apparent total clearance ([1]; fasted and fed conditions, estimate (% RSE)): 9.38 (3.65) L h^−1
kaFaPI, first-order absorption rate constant of the proximal intestine ([1]; fasted, doses > 3 mg (10 to 600 mg), estimate (% RSE)): 2.05 h^−1 and 2.05 (6.29) h^−1
kaFaDI, first-order absorption rate constant of the distal intestine ([1]; fasted, doses > 3 mg, estimate (% RSE)): 0.065 h^−1 and 0.065 (9.31) h^−1
apparent fraction of the total dose absorbed from the distal intestine ([1]; fasted, on average for doses between 10 and 600 mg): ~ 16%
IIV of D50 [1, 6]: 38.5% (27.3) [40.9%] CV%
IIV of FFaDI [1, 6]: 32.1% (38.9) [41.0%] CV%
IIV of Vc/F [1, 6]: 24.0% (15.0) [14.6%] CV%
IIV of kaFaPI for doses > 3 mg [1, 6]: 33.8% (13.8) [2.44%] CV%
IIV of kaFe [1, 6]: 39.2% (14.8) [4.21%] CV%
tolerability [2]: tolerated similarly to placebo
saturability of human P-gp (human P‐gp): not saturable
Tmax (Single ascending dose; both, human, plasma, oral, 100 mg, Tmax, fed): 5 h
half-life (Single ascending dose; both, human, plasma, oral, 600 mg, noncompartmental analysis apparent terminal half-life, fasted, highest doses between 100 and 600 mg): 13 to 16 h
increase in systemic exposure with dose (Single ascending dose; fasted, doses <10 mg): more than dose proportional
increase in systemic exposure with dose (Single ascending dose; fasted, doses >30 mg): less than dose proportional
Tmax delay fed versus fasted (Single ascending dose; fed later than fasted): approximately 1 hour
decrease of estimated average half-life by food (noncompartmental analysis) (Single ascending dose; fed versus fasted): approximately 4 hours
fraction of dose found unchanged in the faeces [3]: 50%
solubility (Solubility): < 20 µg/mL
time-dependent metabolic enzyme inhibition (metabolic enzyme): absence
Biopharmaceutics Classification System class [4]: 2
permeability [4]: highly permeable
half-life (Multiple ascending dose; both, human, plasma, oral, average estimated terminal half-lives, fed, 50 mg, 100 mg, 200 mg doses): 8 to 10 h
PK linearity (Multiple ascending dose; fed condition from 50 to 100 mg): linear
inhibition of cathepsin-S enzyme activity in average throughout the dosing interval (cathepsin‐S): about 93%
tolerability [5]: similarly tolerated to placebo
